Experimental data as given in ChEMBL document CHEMBL4732155 (Eur J Med Chem, 2021).
Calls of active or inactive are those of the source. No cut-off for these calls is given here.

Experiments:
[1] = Effect on KEAP1 expression in human HCT-116 cells at 30 uM measured after 6 hrs by LC-MS/MS analysis relative to control; type: functional
Procedure, shortened: (§1)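 HCT116 cells treated 6 h with DMSO, 15 μM or 30 μM compound, then pelleted. Peptides (1 μg) separated on a 25 cm C18 nano-column with a 136 min gradient and analysed by label-free LC-MS/MS on an Orbitrap Eclipse. Searched against the UniProt human database and quantified from normalized abundance. Two independent biological replicates per group; log2 fold change versus DMSO, p < 0.05.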

[2] = Effect on PLEC expression in human HCT-116 cells at 15 uM measured after 6 hrs by LC-MS/MS analysis relative to control; type: functional; procedure, shortened: as §1
[3] = Effect on PRKRIR expression in human HCT-116 cells at 15 uM measured after 6 hrs by LC-MS/MS analysis relative to control; type: functional; procedure, shortened: as §1
[4] = Effect on KEAP1 expression in human HCT-116 cells at 15 uM measured after 6 hrs by LC-MS/MS analysis relative to control; type: functional; procedure, shortened: as §1
HCT-116 [5] = assay: Antiproliferative activity against human HCT-116 cells after 48 hrs by celltiter-glo luminescence assay; type: functional, cell-based; conditions: HCT-116, 48 h
[6] = Effect on KNTC1 expression in human HCT-116 cells at 15 uM measured after 6 hrs by LC-MS/MS analysis relative to control; type: functional; procedure, shortened: as §1
[7] = target: T1, Transitional endoplasmic reticulum ATPase (Homo sapiens, UniProt P55072); assay: Irreversible inhibition of p97 in human HeLa cells assessed as reduction in p97-dependent reporter substrate UbG76V-GFP degradation preincubated followed by washout and measured after 17 hrs by luciferase reporter gene assay; type: cell-based; conditions: in the assay text read “GFP fluorescence assay” for “luciferase reporter gene assay”
Procedure, shortened: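 HeLa cells expressing UbG76V-GFP/ODD-Luc, 5000 cells/well in DMEM with 2.5% FBS. Pretreated with 4 μM MG132 for 60 min at 37 °C, PBS-washed, then given cycloheximide plus compound for 120 min. After washout, GFP decay followed in cycloheximide for an additional 17 h. GFP read by high-content imaging; luciferase read with D-luciferin; quadruplicates.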
Target sequence in this assay (P55072 2-806 limits assumed): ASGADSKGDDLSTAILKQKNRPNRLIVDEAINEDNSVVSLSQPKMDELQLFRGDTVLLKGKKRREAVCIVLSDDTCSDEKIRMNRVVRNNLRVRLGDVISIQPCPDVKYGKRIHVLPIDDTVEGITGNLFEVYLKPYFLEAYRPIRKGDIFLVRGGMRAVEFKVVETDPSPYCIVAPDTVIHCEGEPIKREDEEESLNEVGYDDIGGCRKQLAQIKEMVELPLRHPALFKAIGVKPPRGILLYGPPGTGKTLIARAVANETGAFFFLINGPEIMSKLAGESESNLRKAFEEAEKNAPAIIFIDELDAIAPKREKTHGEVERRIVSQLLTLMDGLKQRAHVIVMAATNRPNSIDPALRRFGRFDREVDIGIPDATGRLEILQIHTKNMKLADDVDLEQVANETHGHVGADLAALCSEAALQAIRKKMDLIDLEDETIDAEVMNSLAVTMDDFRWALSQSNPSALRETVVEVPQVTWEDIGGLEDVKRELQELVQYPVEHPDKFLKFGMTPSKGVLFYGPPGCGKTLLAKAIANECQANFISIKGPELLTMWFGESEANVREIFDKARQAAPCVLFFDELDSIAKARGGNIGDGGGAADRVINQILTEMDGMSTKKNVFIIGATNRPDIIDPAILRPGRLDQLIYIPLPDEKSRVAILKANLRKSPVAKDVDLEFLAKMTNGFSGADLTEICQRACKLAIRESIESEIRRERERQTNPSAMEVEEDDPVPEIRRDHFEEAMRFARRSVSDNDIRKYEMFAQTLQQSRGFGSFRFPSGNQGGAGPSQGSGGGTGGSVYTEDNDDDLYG

[8] = target: T1, Transitional endoplasmic reticulum ATPase; assay: Binding affinity to His6-tagged p97 (unknown origin) expressed in Escherichia coli BL21 (DE3) assessed as Cys522-adduct formation by tandem mass spectrometry
Target sequence in this assay (P55072 2-806 limits assumed): as above

[9] = Effect on SQSTM1 expression in human HCT-116 cells at 15 uM measured after 6 hrs by LC-MS/MS analysis relative to control; type: functional; procedure, shortened: as §1
RPMI-8226 = assay: Antiproliferative activity against human RPMI-8226 cells after 48 hrs by celltiter-glo luminescence assay; type: functional, cell-based; conditions: RPMI-8226, 48 h
HCT-116 [10] = assay: Antiproliferative activity against NMS-873-resistant human HCT-116 cells after 48 hrs by celltiter-glo luminescence assay; type: functional, cell-based
Procedure, shortened: (§2)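 CellTiter-Glo viability in HCT116 lines carrying resistance mutations in p97 (CB-5083-resistant: D649A/T688A; NMS-873-resistant: A530T). Cells seeded at 750 or 3000/well within the linear range of a per-line standard curve, in DMEM with 5% FBS. Treated 24 h after seeding with eight three-fold dilutions for 48 h. IC50 from percent growth versus DMSO control; mean ± SEM of four replicate experiments.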

[11] = target: T1, Transitional endoplasmic reticulum ATPase; assay: Inhibition of His6-tagged p97 (unknown origin) expressed in Escherichia coli BL21 (DE3) assessed as reduction in ATPase activity measured after 60 mins by biomol green reagent based assay
Procedure, shortened: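 His6-p97 expressed in E. coli BL21(DE3), purified by Ni-NTA and gel filtration (500–600 kDa fractions, ≥95% pure). Phosphate read by Biomol Green at 635 nm. Eight-dose titrations; IC50 from six replicates. Thiol tests added DTT or cysteine during preincubation.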
Target sequence in this assay (P55072 whole entry): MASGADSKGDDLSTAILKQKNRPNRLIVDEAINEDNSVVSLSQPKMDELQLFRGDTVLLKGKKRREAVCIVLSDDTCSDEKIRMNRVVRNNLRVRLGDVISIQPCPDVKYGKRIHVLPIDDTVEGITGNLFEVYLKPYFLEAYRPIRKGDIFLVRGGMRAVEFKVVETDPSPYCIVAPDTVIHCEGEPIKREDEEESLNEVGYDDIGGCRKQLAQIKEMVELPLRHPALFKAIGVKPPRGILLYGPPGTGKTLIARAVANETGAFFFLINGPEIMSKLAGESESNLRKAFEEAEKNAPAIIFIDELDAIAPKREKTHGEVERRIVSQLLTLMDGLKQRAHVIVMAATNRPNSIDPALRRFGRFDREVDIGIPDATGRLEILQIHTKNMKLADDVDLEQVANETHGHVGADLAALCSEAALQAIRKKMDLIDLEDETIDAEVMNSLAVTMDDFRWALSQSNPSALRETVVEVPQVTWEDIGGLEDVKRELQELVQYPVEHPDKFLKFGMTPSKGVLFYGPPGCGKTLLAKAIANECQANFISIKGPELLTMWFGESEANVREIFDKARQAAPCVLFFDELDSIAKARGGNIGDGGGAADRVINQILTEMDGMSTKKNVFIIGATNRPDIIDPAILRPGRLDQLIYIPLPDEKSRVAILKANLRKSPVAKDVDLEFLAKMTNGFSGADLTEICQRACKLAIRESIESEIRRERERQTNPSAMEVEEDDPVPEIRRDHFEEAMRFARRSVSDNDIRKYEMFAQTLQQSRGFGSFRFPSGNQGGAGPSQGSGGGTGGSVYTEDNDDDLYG

[12] = Effect on KNTC1 expression in human HCT-116 cells at 30 uM measured after 6 hrs by LC-MS/MS analysis relative to control; type: functional; procedure, shortened: as §1
[13] = Effect on GOLGA3 expression in human HCT-116 cells at 30 uM measured after 6 hrs by LC-MS/MS analysis relative to control; type: functional; procedure, shortened: as §1
[14] = Effect on SQSTM1 expression in human HCT-116 cells at 30 uM measured after 6 hrs by LC-MS/MS analysis relative to control; type: functional; procedure, shortened: as §1
[15] = Effect on CDK2AP1 expression in human HCT-116 cells at 15 uM measured after 6 hrs by LC-MS/MS analysis relative to control; type: functional; procedure, shortened: as §1
HeLa = assay: Antiproliferative activity against human HeLa cells after 48 hrs by celltiter-glo luminescence assay; type: functional, cell-based
[16] = Effect on LAMP1 expression in human HCT-116 cells at 15 uM measured after 6 hrs by LC-MS/MS analysis relative to control; type: functional; procedure, shortened: as §1
[17] = Effect on EPPK1 expression in human HCT-116 cells at 30 uM measured after 6 hrs by LC-MS/MS analysis relative to control; type: functional; procedure, shortened: as §1
[18] = Effect on LAMP1 expression in human HCT-116 cells at 30 uM measured after 6 hrs by LC-MS/MS analysis relative to control; type: functional; procedure, shortened: as §1
[19] = Effect on ZFAND1 expression in human HCT-116 cells at 30 uM measured after 6 hrs by LC-MS/MS analysis relative to control; type: functional; procedure, shortened: as §1
[20] = Effect on BRCC3 expression in human HCT-116 cells at 30 uM measured after 6 hrs by LC-MS/MS analysis relative to control; type: functional; procedure, shortened: as §1
HCT-116 [21] = assay: Antiproliferative activity against CB-5083-resistant human HCT-116 cells after 48 hrs by celltiter-glo luminescence assay; type: functional, cell-based; procedure, shortened: as §2
[22] = Effect on STIM1 expression in human HCT-116 cells at 15 uM measured after 6 hrs by LC-MS/MS analysis relative to control; type: functional; procedure, shortened: as §1
[23] = Effect on ZFAND1 expression in human HCT-116 cells at 15 uM measured after 6 hrs by LC-MS/MS analysis relative to control; type: functional; procedure, shortened: as §1
[24] = Effect on BRCC3 expression in human HCT-116 cells at 15 uM measured after 6 hrs by LC-MS/MS analysis relative to control; type: functional; procedure, shortened: as §1
[25] = Effect on AUP1 expression in human HCT-116 cells at 30 uM measured after 6 hrs by LC-MS/MS analysis relative to control; type: functional; procedure, shortened: as §1
[26] = Inhibition of yeast Cdc48 T532C mutant assessed as reduction in ATPase activity measured after 60 mins by biomol green reagent based assay; parameters: species or system Saccharomyces cerevisiae
Procedure, shortened: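 Yeast Cdc48 ATPase activity with 200 μM ATP in Tris pH 7.4 buffer containing MgCl2, EDTA, TCEP and Triton X-100, 60 min at room temperature. Biomol Green read at 635 nm. Eight-dose titration; IC50 from six replicates.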

[27] = Effect on AP2M1 expression in human HCT-116 cells at 30 uM measured after 6 hrs by LC-MS/MS analysis relative to control; type: functional; procedure, shortened: as §1
[28] = target: T1, Transitional endoplasmic reticulum ATPase; assay: Inhibition of p97 in human HeLa cells assessed as reduction in proteasomal turnover of p97-dependent reporter substrate UbG76V-GFP incubated for 120 mins by GFP fluorescence imaging
Target sequence in this assay (P55072 whole entry): as above

Work on `C=CC(=O)Nc1ncnc2c1c(-c1ccccc1)nn2C(C)(C)C` yielded a log2FC [1] of -1.03, a log2FC [2] of 0.33 and a log2FC [3] of 0.69. It also gave a log2FC [4] of -0.46, an IC50 (HCT-116 [5]) of 2.7 µM and a log2FC [6] of -0.43. The inhibition [7] was “Active”, the Activity [8] was “Active” and the log2FC [9] was 0.42. For the same compound, the IC50 (RPMI-8226) was 3.4 µM, the Activity (HCT-116 [10]) was “Active” and the IC50 [11] was 0.6 µM. It also gave a log2FC [12] of -0.87, a log2FC [13] of -0.7 and a log2FC [14] of 0.97. It also gave a log2FC [15] of -0.48, an IC50 (HeLa) of 6.1 µM and a log2FC [16] of -0.59. It also gave a log2FC [17] of 0.64, a log2FC [18] of -0.66 and a log2FC [19] of 0.42. For the same compound, the log2FC [20] was 0.83, the Activity (HCT-116 [21]) was “Active” and the log2FC [22] was 1.49. It also gave a log2FC [23] of 0.49, a log2FC [24] of 0.94 and a log2FC [25] of -0.43. It also gave an IC50 [26] of 14 µM, a log2FC [27] of -0.38 and an IC50 [28] of 1.6 µM.
